The list is not random: actives were taken first. Their share in the collection is about 4.8%.
UCH37 inh: inhibitors of human deubiquitinating enzyme UCH37; Q9Y5K5; purified proteasome/UCH37, Ub-AMC cleavage fluorescence; inhibition, % (concentration not given with the values); 330,000 compounds, 0.33% hits;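 active means mean inhibition over replicate wells above about 20%, limit read from the data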
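Material: Human UCH37 enzyme supplied as purified proteasome complex | Schedule: 30 min compound-proteasome preincubation then 25 min substrate reaction, room temperature | Detection: AMC fluorescence from Ub-AMC cleavage, excitation 355 nm, emission 460 nm | Benchmarks: Wells without proteasome as full block, compound-free enzyme plus substrate as uninhibited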
NALP1 yeast inh: inhibitors of NALP1 inflammasome in yeast; S. cerevisiae NALP1/ASC/caspase-1 growth, X-gal OD620, 72 h; 280,000 compounds, 0.61% hits; AID 2071; inhibition, % at 10 µM; in the data active means inhibition mostly above about 24%, no sharp cut-off; inactive means mostly below about 32%
ATG4B inh: blocks human ATG4B protease cleavage of LC3 substrate; Q9Y4P1; 340,000 compounds, 0.51% hits; ATG4B cleavage of LC3-PLA2, NBD-HPC fluorescence, 1 h; inhibition, % at 8.33 µM; in the data active means inhibition above about 40%
Calb FLC: C. albicans growth modulation with fluconazole. C. albicans CaCi-2 + fluconazole, Alamar Blue growth, 48 h. growth inhibition, % (test concentration not listed). 300,000 compounds, 0.57% hits. AID 1979;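 active means growth inhibition above about 58% in most replicates, limit read from the data, passing the limit was not always enough; inconclusive means exactly half the replicates above a set limit; inactive means most replicates below a set limit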;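 further: all wells also contain fluconazole at 8 µg/ml as a sub-toxic cotreatment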
ALR inh: human ALR oxidase inhibition via reduced H2O2 | 290,000 compounds, 3.8% hits | P55789 | inhibition, % (test concentration not listed) | purified ALR, DTT oxidation, H2O2 HRP-luminol luminescence;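 active means mean replicate inhibition above about 79%, with every replicate also reaching it, limit read from the data; inconclusive means only one of the two criteria met; inactive means mean below limit and not every replicate reaching it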
Target sequence (P55789 whole entry, looked up): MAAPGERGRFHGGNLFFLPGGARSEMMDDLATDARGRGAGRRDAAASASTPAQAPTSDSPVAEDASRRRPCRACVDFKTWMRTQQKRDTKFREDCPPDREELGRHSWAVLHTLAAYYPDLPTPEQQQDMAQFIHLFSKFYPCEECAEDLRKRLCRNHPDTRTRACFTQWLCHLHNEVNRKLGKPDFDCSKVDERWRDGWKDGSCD
NALP3 yeast inh: inhibitors of NALP3 inflammasome in yeast; Yeast reconstituted NLRP3/ASC/caspase-1, beta-gal luminescence, 24 h; inhibition, % at 10 µM; 330,000 compounds, 0.39% hits;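 active means inhibition of 50% or more; inactive means inhibition below 50%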
A number is an active result; . = inactive; ? = inconclusive; / = not tested or not shown.

SMILES	UCH37 inh	NALP1 yeast inh	ATG4B inh	Calb FLC	ALR inh	NALP3 yeast inh
CN(C)c1ccc(CNc2ccc3c(c2)ncn3C)cc1	.	.	.	.	99	.
O=C(NN=Cc1cc(Br)cs1)c1ccccc1[N+](=O)[O-]	.	/	/	/	/	/
CCOc1ccc(Cc2nnc(SCC(=O)Nc3ccccc3)n(N)c2=O)cc1	.	/	.	.	.	.
O=C(CC(=O)NN=Cc1c(F)cccc1Cl)NCCc1ccccc1	.	/	/	/	/	/
COc1ccccc1C(=O)NCCC(=O)N1CCN(c2ccccc2O)CC1	.	/	.	.	91	.
Cc1ccc(-n2c(SCC(=O)N3CCCC3)nc3c(c2=O)SCC3)cc1	.	.	/	.	87	.
CC(NCc1ccc(N(C)C)cc1)C1CC2CCC1C2 (centres undefined)	.	.	.	.	98.1	.
O=C(NN=Cc1cc([N+](=O)[O-])ccc1Cl)c1cnccn1	.	/	/	/	/	/
CCCNC(=O)CS(=O)(=O)Cc1nc(-c2cccc(OC)c2)oc1C	.	.	.	.	97.8	.
O=C(CSc1nc2ccccc2c(=O)n1-c1ccc(F)cc1)Nc1ccc(C(=O)O)cc1	.	.	.	.	.	.
COc1ccc(-c2nc(CS(=O)CC(=O)NCCCN3CCCC3)c(C)o2)cc1OC (centres undefined)	.	.	.	.	99	.
CCN(CC)c1ccc2cc(NC(=O)CCC(=O)O)c(=O)oc2c1	.	.	.	.	99	.
O=c1[nH]c2ccccc2nc1C(F)(F)F	.	37.3	.	.	/	.
CCN(CC)c1ccc(NC(=O)CN(C)Cc2cccs2)cc1	.	.	.	.	99	.
CCCc1cc(=O)[nH]c(Nc2ccc(Cl)cc2)n1	.	.	.	.	.	.
COc1ccc(-n2c(/C=C3\C(=O)N(C)c4ccccc43)nc3ccccc3c2=O)cc1	.	/	.	.	97	.
O=c1c2c3c(sc2ncn1Cc1ccc(F)cc1)CCC3	.	.	.	.	.	.
O=C(NNC(=S)NC(=O)c1ccccc1)c1ccc(O)cc1	.	.	.	.	98.8	.
C/C(C=NNC(=O)c1sc(N)nc1C)=C\c1ccccc1	.	/	/	/	/	/
O=C(N/N=C/c1cc2c3c(c1O)CCCN3CCC2)c1ccccc1O	/	.	.	108.1	/	/
Cc1ccccc1C=NNC(=O)c1ccc(-n2cnnn2)cc1	.	/	/	/	/	/
CNc1sc(C(=O)c2ccc(F)cc2)c(N)c1-c1nc2ccccc2s1	.	.	.	.	90.7	.
Cc1cc(=O)[nH]c(NN=Cc2ccc(F)cc2)n1	.	/	/	/	/	/
CC(C)CC(=O)N1CCN(Cc2ccc(Cl)cc2)CC1	.	.	.	.	.	.
COC(=O)c1ccc(-c2ccc(C=NN3C(=O)C4C5C=CC(C6CC56)C4C3=O)o2)cc1 (centres undefined)	.	/	/	/	/	/
SMILES	UCH37 inh	NALP1 yeast inh	ATG4B inh	Calb FLC	ALR inh	NALP3 yeast inh
O=C(NN=Cc1cc(Br)cs1)c1ccc2c(c1)OCCO2	.	/	/	/	/	/
CN(Cc1cccs1)C(=O)CCc1c[nH]c2ccccc12	.	.	.	.	/	.
CCC(=O)NC(=S)NNC(=O)c1ccc(OC)cc1	.	.	.	.	.	.
O=C(COc1ccc(Br)cc1Br)NNC(=O)c1cccs1	.	.	.	.	/	.
CCN(CC)c1ccc(-n2c(C)cc(C=O)c2C)cc1	.	.	.	.	98.4	.
CCCc1cc(=O)[nH]c(SCC(=O)Nc2ccc3c(c2)CCC3)n1	.	.	.	.	.	.
O=C(NN=Cc1cccnc1)C(O)c1ccccc1 (centres undefined)	.	/	/	/	/	/
NC1=NC[C@H](CC2CCCCC2)N1CCc1cc(C(F)(F)F)cc(C(F)(F)F)c1	.	/	.	92	/	.
Cn1nc(-c2ccc(Cl)cc2)c2cc(C(=O)NCCCN3CCOCC3)sc21	.	.	.	.	95.1	.
COCCN=C1Sc2nc3ccc(C)cc3cc2CN1Cc1ccco1	.	48	.	.	.	.
COc1cccc(-c2nc(CS(=O)(=O)CC(=O)NC3CCCC3)c(C)o2)c1	.	.	.	.	98.1	.
CC1CCCN(C(=O)CSCC(=O)Nc2nc(-c3cccs3)cs2)C1 (centres undefined)	.	.	.	.	.	.
Cc1onc(-c2ccccc2Cl)c1C(=O)NC1CCS(=O)(=O)C1 (centres undefined)	.	.	.	.	96.3	.
